Source: ChEMBL document CHEMBL2429772, “Selective arylsulfonamide inhibitors of ADAM-17: hit optimization and activity in ovarian cancer cell models” (J Med Chem, 2013)

Experiments:
[1] = target: Disintegrin and metalloproteinase domain-containing protein 17 (Homo sapiens, UniProt P78536); assay: Inhibition of recombinant human ADAM-17 using Mca-Lys-Pro-Leu-Gly-Leu-Dap(Dnp)-Ala-Arg-NH2 as substrate incubated for 30 mins measured every 15 secs for 20 mins by fluorimetric assay
Outline: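 Enzyme at 5 nM final was preincubated with inhibitor for 30 min at 37 °C in Tris 25 mM pH 9, ZnCl2 25 µM, 0.005% Brij-35. Substrate was at 2 µM final. Fluorescence increase (ex 325/em 400 nm) gave initial rates, in duplicate. IC50 was derived from vi/vo = 1/(1+[I]/IC50).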

[2] = target: 72 kDa type IV collagenase (Homo sapiens, UniProt P08253); assay: Inhibition of recombinant human MMP-2 using Mca-Lys-Pro-Leu-Gly-Leu-Dap(Dnp)-Ala-Arg-NH2 as substrate incubated for 4 hrs measured every 15 secs for 20 mins by fluorimetric assay
Outline: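 Pro-MMP-2 was activated with 2 mM APMA for 1 h at 37 °C and used at 0.56 nM final. It was preincubated with inhibitor for 4 h at 25 °C in Tris 50 mM pH 7.5 buffer containing NaCl, CaCl2, Brij-35 and 1% DMSO. Substrate was at 2 µM final, ex 325/em 400 nm, run in duplicate. IC50 was taken from initial-velocity ratios, vi/vo = 1/(1+[I]/IC50).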

[3] = target: Matrix metalloproteinase-9 (Homo sapiens, UniProt P14780); assay: Inhibition of recombinant human MMP-9 using Mca-Lys-Pro-Leu-Gly-Leu-Dap(Dnp)-Ala-Arg-NH2 as substrate incubated for 4 hrs measured every 15 secs for 20 mins by fluorimetric assay
Outline: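 Pro-MMP-9 was activated with 1 mM APMA for 1 h at 37 °C and used at 1.3 nM final. Inhibitor was incubated with enzyme for 4 h at 25 °C in Tris 50 mM pH 7.5, NaCl 150 mM, CaCl2 10 mM, 0.05% Brij-35, 1% DMSO. Substrate was at 2 µM final, ex 325/em 400 nm, in duplicate. IC50 was obtained from vi/vo = 1/(1+[I]/IC50).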

Interstitial collagenase = target: T1, Interstitial collagenase (Homo sapiens, UniProt P03956); assay: Inhibition of recombinant human MMP-1 using Mca-Lys-Pro-Leu-Gly-Leu-Dap(Dnp)-Ala-Arg-NH2 as substrate incubated for 4 hrs measured every 15 secs for 20 mins by fluorimetric assay
T1 sequence (P03956 whole entry): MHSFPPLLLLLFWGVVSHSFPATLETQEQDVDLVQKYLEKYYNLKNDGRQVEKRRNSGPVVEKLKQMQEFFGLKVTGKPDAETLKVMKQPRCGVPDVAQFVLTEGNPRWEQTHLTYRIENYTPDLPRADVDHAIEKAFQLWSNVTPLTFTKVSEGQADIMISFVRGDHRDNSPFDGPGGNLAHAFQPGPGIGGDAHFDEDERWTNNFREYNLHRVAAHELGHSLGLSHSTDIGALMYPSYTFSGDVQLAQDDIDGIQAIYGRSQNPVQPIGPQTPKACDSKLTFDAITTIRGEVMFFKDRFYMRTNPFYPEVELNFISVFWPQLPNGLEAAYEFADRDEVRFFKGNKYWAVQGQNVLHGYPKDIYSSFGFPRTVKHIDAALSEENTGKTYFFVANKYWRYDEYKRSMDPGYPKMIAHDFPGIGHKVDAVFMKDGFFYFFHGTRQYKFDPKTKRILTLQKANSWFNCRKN
Outline: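 Pro-MMP-1 was activated with 2 mM APMA for 2 h at 37 °C. Enzyme (2.0 nM final) was incubated with inhibitor in Tris 50 mM pH 7.5, NaCl 150 mM, CaCl2 10 mM, 0.05% Brij-35, 1% DMSO for 4 h at 25 °C. Substrate was added at 2 µM final. Fluorescence (ex 325/em 400 nm) was read for initial rates, in duplicate. IC50 came from vi/vo = 1/(1+[I]/IC50).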

[4] = target: Matrix metalloproteinase-14 (Homo sapiens, UniProt P50281); assay: Inhibition of recombinant human MMP-14 catalytic domain using Mca-Lys-Pro-Leu-Gly-Leu-Dap(Dnp)-Ala-Arg-NH2 as substrate incubated for 4 hrs measured every 15 secs for 20 mins by fluorimetric assay
Outline: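 MMP-14 catalytic domain was used at 1.0 nM final with no activation step. It was incubated with inhibitor for 4 h at 25 °C in Tris 50 mM pH 7.5 buffer with NaCl 150 mM, CaCl2 10 mM, 0.05% Brij-35 and 1% DMSO. Substrate was at 2 µM final, ex 325/em 400 nm, duplicate wells. IC50 was fitted by vi/vo = 1/(1+[I]/IC50).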

Chain of 72 kDa type IV collagenase (P08253 whole entry): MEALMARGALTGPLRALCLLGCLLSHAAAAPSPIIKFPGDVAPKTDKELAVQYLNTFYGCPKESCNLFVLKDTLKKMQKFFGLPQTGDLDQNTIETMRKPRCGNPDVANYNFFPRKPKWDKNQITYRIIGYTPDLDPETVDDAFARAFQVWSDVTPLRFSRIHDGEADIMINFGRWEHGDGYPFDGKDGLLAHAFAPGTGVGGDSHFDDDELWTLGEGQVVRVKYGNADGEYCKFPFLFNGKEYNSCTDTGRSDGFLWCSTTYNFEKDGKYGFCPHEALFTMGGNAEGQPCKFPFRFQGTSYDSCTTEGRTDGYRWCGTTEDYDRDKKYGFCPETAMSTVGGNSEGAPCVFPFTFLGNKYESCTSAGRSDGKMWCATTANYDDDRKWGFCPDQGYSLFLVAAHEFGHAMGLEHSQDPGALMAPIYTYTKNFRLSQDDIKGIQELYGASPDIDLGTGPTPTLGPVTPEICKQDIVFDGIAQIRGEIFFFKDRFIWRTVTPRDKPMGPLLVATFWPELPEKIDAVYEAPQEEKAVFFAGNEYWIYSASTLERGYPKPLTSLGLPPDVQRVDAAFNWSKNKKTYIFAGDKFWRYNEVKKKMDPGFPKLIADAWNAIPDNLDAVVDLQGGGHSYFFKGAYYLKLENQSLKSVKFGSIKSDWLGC
Chain of Matrix metalloproteinase-9 (P14780 whole entry): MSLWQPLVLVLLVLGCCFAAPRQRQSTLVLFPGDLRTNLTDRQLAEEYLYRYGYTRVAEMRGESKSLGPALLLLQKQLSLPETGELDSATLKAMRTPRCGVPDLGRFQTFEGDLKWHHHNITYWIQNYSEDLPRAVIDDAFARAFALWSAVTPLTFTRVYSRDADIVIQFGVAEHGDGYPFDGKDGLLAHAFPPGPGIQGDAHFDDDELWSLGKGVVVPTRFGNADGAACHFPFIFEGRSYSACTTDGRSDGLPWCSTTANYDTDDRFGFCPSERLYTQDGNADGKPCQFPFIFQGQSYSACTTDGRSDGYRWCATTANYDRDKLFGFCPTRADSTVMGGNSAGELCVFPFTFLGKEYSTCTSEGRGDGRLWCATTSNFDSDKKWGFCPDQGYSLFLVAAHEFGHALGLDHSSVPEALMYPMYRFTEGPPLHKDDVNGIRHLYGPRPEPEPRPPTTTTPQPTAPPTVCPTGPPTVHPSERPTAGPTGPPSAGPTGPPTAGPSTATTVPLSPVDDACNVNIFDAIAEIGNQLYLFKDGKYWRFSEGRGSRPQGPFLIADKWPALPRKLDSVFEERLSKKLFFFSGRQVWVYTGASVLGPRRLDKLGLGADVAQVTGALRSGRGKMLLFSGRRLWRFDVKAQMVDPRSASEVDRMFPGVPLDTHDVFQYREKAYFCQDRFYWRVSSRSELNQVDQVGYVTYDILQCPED
Chain of Disintegrin and metalloproteinase domain-containing protein 17 (P78536 whole entry, the tested form may be a part): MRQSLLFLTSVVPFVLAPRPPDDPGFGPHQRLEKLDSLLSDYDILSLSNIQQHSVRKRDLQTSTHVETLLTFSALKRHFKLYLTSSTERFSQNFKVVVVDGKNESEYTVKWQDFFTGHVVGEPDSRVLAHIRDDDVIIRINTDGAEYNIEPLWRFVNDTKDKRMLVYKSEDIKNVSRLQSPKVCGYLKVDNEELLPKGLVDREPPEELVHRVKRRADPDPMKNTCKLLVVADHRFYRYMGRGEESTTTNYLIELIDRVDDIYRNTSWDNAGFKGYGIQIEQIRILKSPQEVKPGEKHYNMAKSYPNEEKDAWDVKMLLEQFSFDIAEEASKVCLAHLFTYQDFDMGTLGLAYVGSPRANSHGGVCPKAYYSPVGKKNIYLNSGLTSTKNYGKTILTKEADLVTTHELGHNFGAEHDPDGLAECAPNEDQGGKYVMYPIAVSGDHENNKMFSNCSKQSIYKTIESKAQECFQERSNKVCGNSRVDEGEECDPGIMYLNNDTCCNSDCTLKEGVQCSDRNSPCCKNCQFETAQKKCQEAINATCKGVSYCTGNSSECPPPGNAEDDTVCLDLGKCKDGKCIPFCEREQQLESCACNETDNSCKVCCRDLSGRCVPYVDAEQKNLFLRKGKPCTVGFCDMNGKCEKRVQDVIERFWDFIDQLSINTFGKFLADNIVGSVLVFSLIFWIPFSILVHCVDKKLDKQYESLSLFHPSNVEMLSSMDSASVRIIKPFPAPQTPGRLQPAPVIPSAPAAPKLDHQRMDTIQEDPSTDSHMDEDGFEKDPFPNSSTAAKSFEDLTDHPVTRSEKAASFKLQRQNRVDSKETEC

IC50 [1] | IC50 [2] | IC50 [3] | IC50 (Interstitial collagenase) | IC50 [4] | SMILES
0.082 µM | 0.018 µM | 0.33 µM | 181 µM | 0.89 µM | O=C(CNS(=O)(=O)c1ccc(OCc2cc(F)cc(F)c2)cc1)NO
0.017 µM | 0.11 µM | 0.89 µM | 28 µM | 2.9 µM | CC#CCOc1ccc(S(=O)(=O)NCC(=O)NO)cc1
0.5 µM | 1.05 µM | – | > 500 µM | 21.4 µM | O=C(CNS(=O)(=O)c1ccc(OCc2cc(Br)cc(-c3cccnc3)c2)cc1)NO
0.071 µM | 0.0078 µM | 0.11 µM | 61 µM | 0.94 µM | O=C(CNS(=O)(=O)c1ccc(OCc2cccc(F)c2)cc1)NO
0.16 µM | 1.87 µM | – | > 200 µM | 123 µM | CN(CC(=O)NO)S(=O)(=O)c1ccc(OCc2cc(Br)cc(Br)c2)cc1
0.32 µM | 3.8 µM | – | > 200 µM | 170 µM | COc1ccc(-c2cc(Br)cc(COc3ccc(S(=O)(=O)NCC(=O)NO)cc3)c2)cc1
0.076 µM | 0.041 µM | 0.92 µM | 100 µM | 1.7 µM | O=C(CNS(=O)(=O)c1ccc(OCc2cccc(-c3ccccc3)c2)cc1)NO
0.28 µM | 0.02 µM | 0.076 µM | > 500 µM | 2.9 µM | O=C(CNS(=O)(=O)c1ccc(OCc2cccc(OC(F)(F)F)c2)cc1)NO
> 50 µM | 125 µM | – | – | – | O=C(O)CNS(=O)(=O)c1ccc(OCc2cc(Br)cc(Br)c2)cc1
0.2 µM | 0.0075 µM | 0.037 µM | 74 µM | 7.2 µM | O=C(CNS(=O)(=O)c1ccc(OCc2ccc(OC(F)(F)F)cc2)cc1)NO
0.104 µM | 0.015 µM | 0.06 µM | > 500 µM | 1.6 µM | O=C(CNS(=O)(=O)c1ccc(OCc2cccc(Br)c2)cc1)NO
0.59 µM | – | 0.096 µM | – | – | O=C(CNS(=O)(=O)c1ccc(OCc2ccccc2)cc1)NO
0.016 µM | 0.0012 µM | 0.0014 µM | 120 µM | 0.63 µM | O=C(CNS(=O)(=O)c1ccc(OCc2ccc(Br)cc2)cc1)NO
0.64 µM | 0.048 µM | 0.69 µM | > 500 µM | 72 µM | O=C(CNS(=O)(=O)c1ccc(OCc2ccc(-c3ccccc3)cc2)cc1)NO
0.145 µM | 0.003 µM | 0.042 µM | 32 µM | 0.59 µM | O=C(CNS(=O)(=O)c1ccc(OCc2ccc(F)cc2)cc1)NO
0.65 µM | 0.67 µM | 29 µM | 620 µM | 120 µM | O=C(CNS(=O)(=O)c1ccc(OCc2cccc3cccnc23)cc1)NO
